Measured values: ChEMBL document CHEMBL1123352, “Anticonvulsant activity of 2- and 3-aminobenzanilides” (J Med Chem, 1986)
Several values for one entry are separate records, joined by “and”; a condition that tells them apart may be missing. Equal entries are not always repeated. Activity calls are given as the source filed them. The rule behind the calls is not given here.

Assays:
[1] = tested on: Mus musculus; assay: Anticonvulsant activity against subcutaneous pentylenetetrazole induced convulsions in mice 4 hr after ip administration of 600 mg/kg.; assay type: functional, organism-based; set-up: dose 600 mg/kg
Method in brief: (§1)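 Male Carworth Farms No. 1 mice were dosed ip with compound in 30% PEG 400, at 30–600 mg/kg, and read at 30 min and 4 h. Pentylenetetrazole was given at 85 mg/kg as a 0.5% solution sc in the posterior midline. Protection meant no single episode of clonic spasms lasting at least 5 s over a 30-min observation.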

[2] = tested on: Mus musculus; assay: Anticonvulsant activity against maximal electroshock (MES) induced seizures in mice 4 hours after ip administration of 300 mg/kg; A=Active; assay type: functional, organism-based; set-up: dose 300 mg/kg
Method in brief: (§2)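 Male Carworth Farms No. 1 mice were dosed ip with compound in 30% polyethylene glycol 400, at 30, 100 and 300 mg/kg and sometimes 600 mg/kg, and tested 30 min and 4 h later. A drop of 0.9% saline went in the eye, then 60-cycle AC at 50 mA was given for 0.2 s via corneal electrodes. Protection meant abolition of hind limb tonic extension.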

[3] = tested on: Mus musculus; assay: Compound was tested for toxicity by rotarod assay method in mice 30 min after ip administration of 600 mg/kg; A=Active; assay type: organism-based; set-up: dose 600 mg/kg, route intraperitoneal; conditions: in vivo, 0.5 h
[4] = tested on: Mus musculus; assay: Anticonvulsant activity against maximal electroshock (MES) induced seizures in mice 30 minutes after ip administration of 300 mg/kg; A=Active; assay type: functional, organism-based; set-up: dose 300 mg/kg; method in brief: as §2
[5] = tested on: Mus musculus; assay: Anticonvulsant activity against sc pentylenetetrazole-induced convulsions in mice 30 minutes after ip administration of 300 mg/kg; A=Active; assay type: functional, organism-based; set-up: dose 300 mg/kg; method in brief: as §1
[6] = tested on: Mus musculus; assay: Anticonvulsant activity against sc pentylenetetrazole-induced convulsions in mice 4 hr after ip administration of 600 mg/kg; A=Active; assay type: functional, organism-based; set-up: dose 600 mg/kg; method in brief: as §1
[7] = tested on: Mus musculus; assay: Anticonvulsant activity against maximal electroshock (MES) induced seizures in mice 30 minutes after ip administration of 100 mg/kg; A=Active; assay type: functional, organism-based; set-up: dose 100 mg/kg; method in brief: as §2
[8] = tested on: Mus musculus; assay: Anticonvulsant activity against maximal electroshock (MES) induced seizures in mice 4 hours after ip administration of 600 mg/kg; A=Active; assay type: functional, organism-based; set-up: dose 600 mg/kg; method in brief: as §2
[9] = tested on: Mus musculus; assay: Compound was tested for toxicity by rotarod assay method in mice 30 min after ip administration of 300 mg/kg; A=Active; assay type: organism-based; set-up: dose 300 mg/kg, route intraperitoneal; conditions: in vivo, 0.5 h
[10] = tested on: Mus musculus; assay: Compound was tested for toxicity by rotarod assay method in mice 4 hours after ip administration of 600 mg/kg; A=Active; assay type: organism-based; set-up: dose 600 mg/kg, route intraperitoneal; conditions: in vivo
[11] = tested on: Mus musculus; assay: Anticonvulsant activity against maximal electroshock (MES) induced seizures in mice 4 hours after ip administration of 600 mg/kg.; assay type: functional, organism-based; set-up: dose 600 mg/kg; method in brief: as §2
[12] = tested on: Mus musculus; assay: Compound was tested for toxicity by rotarod assay method in mice 4 hours after ip administration at 600 mg/kg; no activity; assay type: organism-based; set-up: dose 600 mg/kg, route intraperitoneal; conditions: in vivo
[13] = tested on: Mus musculus; assay: Anticonvulsant activity against maximal electroshock (MES) induced seizures in mice 30 minutes after ip administration of 600 mg/kg; NA=No activity; assay type: functional, organism-based; set-up: dose 600 mg/kg; method in brief: as §2
[14] = tested on: Mus musculus; assay: Anticonvulsant activity against subcutaneous pentylenetetrazole induced convulsions in mice 4 hours after ip administration of 600 mg/kg; No=No activity; assay type: functional, organism-based; set-up: dose 600 mg/kg; method in brief: as §1
[15] = tested on: Mus musculus; assay: Anticonvulsant activity against subcutaneous pentylenetetrazole induced convulsions in mice 30 min after ip administration of 600 mg/kg.; assay type: functional, organism-based; set-up: dose 600 mg/kg; method in brief: as §1
[16] = tested on: Mus musculus; assay: Compound was tested for toxicity by rotarod assay method in mice 30 min after ip administration at 600 mg/kg; no activity; assay type: organism-based; set-up: dose 600 mg/kg, route intraperitoneal; conditions: in vivo, 0.5 h
[17] = tested on: Mus musculus; assay: Compound was tested for toxicity by rotarod assay method in mice 30 min after ip administration of 600 mg/kg; no activity; assay type: organism-based; set-up: dose 600 mg/kg, route intraperitoneal; conditions: in vivo, 0.5 h
[18] = tested on: Mus musculus; assay: Compound was tested for toxicity by rotarod assay method in mice 4 hours after ip administration of 600 mg/kg; NA=No activity; assay type: organism-based; set-up: dose 600 mg/kg, route intraperitoneal; conditions: in vivo
[19] = tested on: Mus musculus; assay: Anticonvulsant activity against maximal electroshock (MES) induced seizures in mice 30 minutes after ip administration of 600 mg/kg; A=Active; assay type: functional, organism-based; set-up: dose 600 mg/kg; method in brief: as §2
[20] = tested on: Mus musculus; assay: Compound was tested for toxicity by rotarod assay method in mice after intraperitoneal administration after 4 hours at 600 mg/kg; no activity; assay type: organism-based; set-up: dose 600 mg/kg, route intraperitoneal; conditions: in vivo, ip
[21] = tested on: Mus musculus; assay: Anticonvulsant activity against maximal electroshock (MES) induced seizures in mice […] after ip administration of 600 mg/kg; NA=No activity; assay type: functional, organism-based; set-up: dose 600 mg/kg; method in brief: as §2
[22] = tested on: Mus musculus; assay: Anticonvulsant activity against sc pentylenetetrazole induced convulsions in mice 30 minutes after ip administration of 600 mg/kg; A=Active; assay type: functional, organism-based; set-up: dose 600 mg/kg; method in brief: as §1
[23] = tested on: Mus musculus; assay: (§3) Compound for toxicity by rotarod assay method in mice after administration; assay type: organism-based; conditions: in vivo
Method in brief: (§4)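 Neurologic deficit was tested in male Carworth Farms No. 1 mice 30 min and 4 h after ip dosing in 30% PEG 400, at 30–600 mg/kg. Each mouse was placed on a 1-in.-diameter knurled plastic rod turning at 6 rpm. Toxicity meant failing to stay on the rod for 1 min.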

[24] = Protective index measured as the ratio between TD50 and ED50; assay type: ADME
[25] = as §3; assay type: organism-based; conditions: mouse, in vivo; method in brief: as §4
[26] = species: Mus musculus; assay: Anticonvulsant activity against maximal electroshock (MES)-induced seizures in mice; assay type: functional; method in brief: as §2
[27] = tested on: Mus musculus; assay: Anticonvulsant activity against maximal electroshock (MES) induced seizures in mice 4 hours after ip administration of 100 mg/kg; A=Active; assay type: functional, organism-based; set-up: dose 100 mg/kg; method in brief: as §2
[28] = tested on: Mus musculus; assay: Anticonvulsant activity against maximal electroshock (MES) induced seizures in mice 30 minutes after ip administration of 30 mg/kg; A=Active; assay type: functional, organism-based; set-up: dose 30 mg/kg; method in brief: as §2
[29] = tested on: Mus musculus; assay: Compound was tested for toxicity by rotarod assay method in mice after intraperitoneal administration after 30 minutes; assay type: functional, organism-based; method in brief: as §4
[30] = tested on: Mus musculus; assay: Compound was tested for toxicity by rotarod assay method in mice after intraperitoneal administration after 4 hours; assay type: functional, organism-based; method in brief: as §4

For `Cc1cc(C)cc(NC(=O)c2cccc(N)c2)c1`, the Anticonvulsant activity [1] was “inactive”, the Anticonvulsant activity [2] was “Active” and the Toxicity [3] was “Active”. The Anticonvulsant activity [4] was “Active” and the Anticonvulsant activity [5] was “Active”.

In the case of `Cc1cccc(NC(=O)c2cccc(N)c2)c1`, the Anticonvulsant activity [6] is reported as “Active”, the Anticonvulsant activity [7] is reported as “Active” and the Anticonvulsant activity [8] is reported as “Active”. The Toxicity [9] was “Active”, the Anticonvulsant activity [5] was “Active” and the Toxicity [10] was “Active”.

In the case of `Cc1ccc(NC(=O)c2cccc(N)c2)c(C)c1`, the Anticonvulsant activity [11] is reported as “inactive”, the Toxicity [12] is reported as “Not Active” and the Anticonvulsant activity [13] is reported as “inactive”. For the same compound, the Anticonvulsant activity [14] was “inactive”, the Anticonvulsant activity [15] was “inactive” and the Toxicity [16] was “Not Active”.

In the case of `Cc1cccc(C(C)C)c1NC(=O)c1ccccc1N`, the Anticonvulsant activity [11] is reported as “inactive”, the Toxicity [17] is reported as “Not Active” and the Anticonvulsant activity [1] is reported as “inactive”. The Toxicity [18] was “Not Active”, the Anticonvulsant activity [19] was “Active” and the Anticonvulsant activity [15] was “inactive”.

In the case of `CCc1cccc(C(C)C)c1NC(=O)c1cccc(N)c1`, the Toxicity [17] is reported as “Not Active”, the Anticonvulsant activity [1] is reported as “inactive” and the Toxicity [20] is reported as “Not Active”. The Anticonvulsant activity [8] was “Active”, the Anticonvulsant activity [4] was “Active” and the Anticonvulsant activity [15] was “inactive”.

With `Cc1ccc(NC(=O)c2cccc(N)c2)cc1` the Toxicity [17] was “Not Active”, the Anticonvulsant activity [1] was “inactive” and the Anticonvulsant activity [2] was “Active”. For the same compound, the Anticonvulsant activity [4] was “Active”, the Anticonvulsant activity [15] was “inactive” and the Toxicity [10] was “Active”.

For `Cc1cccc(NC(=O)c2ccccc2N)c1C`, the Anticonvulsant activity [11] was “inactive”, the Anticonvulsant activity [1] was “inactive” and the Anticonvulsant activity [21] was “inactive”. For the same compound, the Toxicity [18] was “Not Active”, the Toxicity [3] was “Active” and the Anticonvulsant activity [22] was “Active”.

With `CC(NC(=O)c1ccc(N)cc1)c1ccccc1` (stereo not drawn) the TD50 [23] was 170.78 mg/kg and the PI [24] was 9.5 and 4.1.

For `Cc1ccccc1NC(=O)c1cccc(N)c1`, the TD50 [25] was 109 mg/kg, the Anticonvulsant activity [7] was “Active” and the Anticonvulsant activity [1] was “inactive”. For the same compound, the Anticonvulsant activity [2] was “Active”, the Toxicity [9] was “Active” and the ED50 [26] was 44.7 mg/kg. For the same compound, the Anticonvulsant activity [5] was “Active” and the Toxicity [10] was “Active”.

With `Cc1cccc(C)c1NC(=O)c1cccc(N)c1` the TD50 [25] was 285 mg/kg, the Anticonvulsant activity [1] was “inactive” and the Toxicity [3] was “Active”. The selectivity ratio ([24]; read-out: PI) was 21.1, the ED50 [26] was 13.5 mg/kg and the Anticonvulsant activity [27] was “Active”. The Anticonvulsant activity [15] was “inactive”, the Toxicity [10] was “Active” and the Anticonvulsant activity [28] was “Active”.

With `Cc1cccc(NC(=O)c2cccc(N)c2)c1C` the Anticonvulsant activity [11] was “inactive”, the Anticonvulsant activity [1] was “inactive” and the Toxicity [29] was “inactive”. For the same compound, the Anticonvulsant activity [19] was “Active”, the Anticonvulsant activity [15] was “inactive” and the Toxicity [30] was “inactive”.

For `Cc1ccc(NC(=O)c2ccccc2N)cc1`, the Anticonvulsant activity [11] was “inactive”, the Toxicity [12] was “Not Active” and the Anticonvulsant activity [13] was “inactive”. The Anticonvulsant activity [14] was “inactive”, the Anticonvulsant activity [15] was “inactive” and the Toxicity [16] was “Not Active”.

For `Cc1cc(C)cc(NC(=O)c2ccccc2N)c1`, the Anticonvulsant activity [11] was “inactive”, the Toxicity [12] was “Not Active” and the Anticonvulsant activity [13] was “inactive”. The Anticonvulsant activity [14] was “inactive”, the Anticonvulsant activity [15] was “inactive” and the Toxicity [16] was “Not Active”.
